Out of some 310,000 compounds screened, about 1,100 (0.35%) were called active.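 The calls were made as follows: active = fluorescence ratio B-score, a plate-corrected score, at least three library SD, with initial intensity B-score within 5 SD; inactive = the rest.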 For the sample, actives were picked, then their nearest neighbours and some compounds at random.
The compounds below were run against Potassium voltage-gated channel subfamily KQT member 1 (Homo sapiens) (UniProt P51787) (assay: human KCNQ1 current enhancers – cell-based, thallium flux, high-throughput, primary screen (AID 2648)). Conditions: CHO-K1 KCNQ1, thallium flux FluxOR fluorescence, at 10 µM; active compounds read high.
Procedure, shortened: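 assay system = CHO-K1 cells stably expressing KCNQ1 | medium = assay buffer, equal DMSO in all wells | timing = 37 °C overnight plating, 90-min dark dye load, 20-min compound pretreatment | measured by = kinetic FluxOR thallium fluorescence, 10-s 1-Hz baseline, 110-s post-stimulus read | measure = fluorescence change relative to baseline, converted to B score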

Chain of Potassium voltage-gated channel subfamily KQT member 1 (Homo sapiens) (P51787 whole entry, looked up): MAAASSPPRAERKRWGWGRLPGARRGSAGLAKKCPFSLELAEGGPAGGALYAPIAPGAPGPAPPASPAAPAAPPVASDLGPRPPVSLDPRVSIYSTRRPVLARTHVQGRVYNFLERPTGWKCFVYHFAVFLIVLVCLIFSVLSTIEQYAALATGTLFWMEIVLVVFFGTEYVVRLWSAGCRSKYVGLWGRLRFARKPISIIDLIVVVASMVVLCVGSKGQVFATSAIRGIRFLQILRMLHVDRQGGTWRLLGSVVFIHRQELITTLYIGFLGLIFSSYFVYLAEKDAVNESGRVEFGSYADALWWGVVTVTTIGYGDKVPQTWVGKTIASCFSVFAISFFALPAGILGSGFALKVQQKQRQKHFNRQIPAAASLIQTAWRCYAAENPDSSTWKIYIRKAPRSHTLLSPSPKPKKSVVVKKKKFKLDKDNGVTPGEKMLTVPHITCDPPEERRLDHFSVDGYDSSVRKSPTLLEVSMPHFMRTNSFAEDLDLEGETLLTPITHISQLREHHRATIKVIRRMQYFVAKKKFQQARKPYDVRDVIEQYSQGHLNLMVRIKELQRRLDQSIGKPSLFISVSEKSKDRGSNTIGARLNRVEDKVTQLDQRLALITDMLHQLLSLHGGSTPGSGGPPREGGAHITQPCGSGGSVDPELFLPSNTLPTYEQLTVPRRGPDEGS

SMILES | B-score
Cc1cccc(NC(=O)c2cccnc2Cl)n1 | inactive
O=C1c2ccccc2NC(c2ccc(-c3cccc(Cl)c3)o2)N1O (configuration not stated) | 10 (active)
Oc1c(Cl)cc(Cl)cc1/C=N/c1ncn[nH]1 | 9 (active)
CCC1(C)Cc2c(sc3nc(SC)[nH]c(=O)c23)CO1 (configuration not stated) | inactive
O=C(Nc1ccc(CN2CCOCC2)cc1)c1cc(Cl)ccc1Cl | inactive
COC(=O)Cc1cnc(NC(=O)CSc2nc(C(C)C)cc(=O)[nH]2)s1 | inactive
COc1ccc(/C=C2\SC(=N)N(c3ccc(F)cc3)C2=O)cc1 | inactive
COCCNC(=O)CCCN1C(=O)c2ccccc2Sc2ncccc21 | inactive
CCn1c(O)c(N=NC2=NC(=O)CS2)c2cc(C)ccc21 | 11 (active)
CC1CCN(S(=O)(=O)c2ccc3c(ccn3CC(=O)O)c2)CC1 | inactive
O=C(Nc1ccccc1)c1cc2ccccc2[nH]1 | inactive
CC1=C/C(=N\OS(=O)(=O)c2ccccc2)C=CC1=O | 9 (active)
CCN(CC)CCn1c(=S)[nH]c2ncccc2c1=O | inactive
CCc1ccc(NC(=O)COC(=O)c2cccs2)cc1 | inactive
COP1(=O)C[C@@H](O)[C@@H](O)[C@@H](COCc2ccccc2)O1 (some centres not stated) | inactive
Cc1ccc(CNC(=O)[C@@H](NC(=O)Cc2ccccc2)C(C)C)cc1 | inactive
CSc1ncccc1C(=O)Nc1ccc(C)cn1 | inactive
COc1ccc(C(=O)n2nc(-c3ccc(C)cc3)nc2N)cc1OC | inactive
Oc1ccc(Br)cc1C=Nc1ccc2[nH]ncc2c1 | inactive
O=c1c(-c2cccc(Cl)c2)c[nH]n1-c1ccccc1 | inactive
O=C(N1CCOCC1)N1CCOCC1 | inactive
Cc1cccc(-c2nc3ccccc3c(=O)n2NC(=O)Cc2ccc(Cl)cc2)c1 | inactive
Cc1cccc(C(=O)N2CCN(S(=O)(=O)N3CCCCC3)CC2)c1 | inactive
O=C1NC(c2ccccc2)CCC1(Cl)Cl (configuration not stated) | inactive

SMILES | B-score
N#CCc1ccc(OC(=O)c2cccnc2)cc1 | inactive
Cc1nnc(Nc2ccccc2F)s1 | inactive
CCC1(C)Cc2c(sc3[nH]c(=S)n(Cc4ccccc4)c(=O)c23)CO1 (configuration not stated) | 57 (active)
Cc1ccc(CNC(=O)CCC(=O)N2CC(C)Sc3ccccc32)cc1 (configuration not stated) | inactive
COc1cc(Br)cc(/C=N/c2ncn[nH]2)c1O | 12 (active)
COc1cccc(NC(=S)NC(=O)c2c(Cl)c(C)nn2C)c1 | 8 (active)
CC(C)COC(=O)C1C2C=CC3(CN(C(C)c4ccc(Br)cc4)C(=O)C13)O2 (configuration not stated) | inactive
c1ccc2c(c1)OCC(CNc1ncnc3nc[nH]c13)O2 (configuration not stated) | 8 (active)
CN(CC(=O)Nc1ccc(Cl)cc1)C(=O)CNC(=O)c1ccc2ccccc2c1 | inactive
O=C(c1cccs1)n1nc(NCc2ccccc2)nc1NCc1ccccc1 | inactive
Cc1cccc2sc(N(CCCN(C)C)C(=O)CCS(=O)(=O)c3ccccc3)nc12 | 30 (active)
O=C(C1=C(O)C(=O)N(CCOCCO)C1c1ccccn1)c1cccs1 (configuration not stated) | inactive
CN(C(=O)c1c(Cl)cnn1C)C12CC3CC(CC(C3)C1)C2 | inactive
O=C(O)C1CCCN1S(=O)(=O)c1ccc(Br)cc1 (configuration not stated) | inactive
COC(=O)c1sccc1NC(=O)CSc1ccccc1NS(=O)(=O)c1cc(Cl)ccc1Cl | 12 (active)
S=C(NCC1COc2ccccc2O1)Nc1ccc(Br)cc1 (configuration not stated) | inactive
Cc1cc(C)c(C#N)c(SCC(=O)NN2CC(=O)N(c3ccccc3F)CC2=O)n1 | inactive
CCOC(=O)c1c(NC(=S)Nc2ccccc2)sc2c1CCN(C)C2 | inactive
FC(F)(F)c1ccc(CN2C[C@@H]3C(c4ccccc4)C4(c5ccccc5)CC3(C4)[C@H]2c2ccccc2)cc1 (some centres not stated) | inactive
Clc1ccc(C[n+]2cc(-c3ccc(Cl)cc3)n3c2CCC3)cc1 | inactive
O=C(Cn1cncn1)N/N=C/c1c2ccccc2cc2ccccc12 | inactive
CN1CCN(S(=O)(=O)c2ccc(NC(=S)NC(=O)C3CC3)cc2)CC1 | inactive
CC1CCN(C(=O)c2ccc(S(=O)(=O)Cc3cc(F)ccc3F)c([N+](=O)[O-])c2)CC1 | inactive
COc1cccc2sc(N(CCCN(C)C)C(=O)CCS(=O)(=O)c3ccccc3)nc12 | 8 (active)

SMILES | B-score
CCOC(=O)c1c(C)nn(-c2ncccc2NC(=O)CCC(=O)O)c1C | inactive
COc1cccc2sc(Nc3nc(C)c(C(C)=O)s3)nc12 | inactive
Cc1ccc(S(=O)(=O)N(CC(=O)NCCSC2CCCCC2)c2ccccc2F)cc1 | inactive
CC(=O)NS(=O)(=O)c1ccc(NC(=O)/C=C/c2ccccc2Cl)cc1 | inactive
N#Cc1nc(N)nc(N(c2ccccc2)c2ccccc2)n1 | inactive
Cc1cccc(-n2c(C)cc(/C=N/NC(N)=S)c2C)c1 | 8 (active)
Cc1cccc(/C(N)=N/OC(=O)c2ccccc2Cl)c1 | inactive
CCNC(=S)Nc1ccc(OC(F)(F)F)cc1 | inactive
COc1ccc(OC)c(CCNC(=O)c2nn(C)c3c2CS(=O)(=O)c2ccccc2-3)c1 | inactive
Cc1cccc(C(=O)Nc2ccc(C(=O)/C=C/c3cccs3)cc2)c1 | inactive
NC(=O)Cc1ccc2c(c1)[nH]c1ccccc12 | inactive
COc1ccc(/C=C2/S/C(=N/N=C3\CC4CCC3(C)C4(C)C)NC2=O)cc1 (configuration not stated) | 23 (active)
CC(C)(C)C1CCc2c(sc3nc(SCC(N)=O)nc(N)c23)C1 (configuration not stated) | inactive
COc1cccc(NC(=S)NCc2ccccn2)c1 | inactive
S=c1ccc2ccccc2[nH]1 | inactive
O=C1N[C@@H](Cc2ccccc2)C(=O)N2[C@H]1C[C@]1(Br)c3ccccc3N(S(=O)(=O)c3ccccc3)[C@H]21 | inactive
CCCCNC(=O)c1ccc(-n2c(=S)[nH]c3ccccc3c2=O)cc1 | inactive
COc1cc(NS(=O)(=O)c2ccc3ccccc3c2)c2ncccc2c1 | 14 (active)
NNc1nc2c(Cl)cccc2s1 | inactive
Cc1sc2ncnc(N3CCC(C(=O)Nc4nc5ccc(Cl)cc5s4)CC3)c2c1C | inactive
CCOC(=O)c1c(NC(=S)NC)sc2c1CCCC2 | 77 (active)
Cc1cccc(C(=O)NCCCN(C)CCCNC(=O)c2cccc(C)c2)c1 | inactive
COc1ccccc1OCc1nc2ccccc2s1 | inactive
CCCCNC(=O)CCn1c(=S)[nH]c2cc3c(cc2c1=O)OCO3 | inactive

SMILES | B-score
Cc1ccc(C(=O)CN2C(=O)NC3(CCc4ccccc43)C2=O)c(C)c1 (configuration not stated) | inactive
CCOC(=O)N1CCN(C(=O)C(C)NC(=O)c2ccco2)CC1 (configuration not stated) | inactive
CC(=O)Nc1ccc(S(=O)(=O)N2CCC(C(=O)NC3CC3)CC2)cc1 | inactive
COC(=O)C1=C(C(=O)OC)[C@@H]2N(C)c3ccccc3[C@@]23C[C@@H](C(=O)OC)N(C(=O)c2ccco2)C3=N1 | inactive
Cc1cccc(NC(=O)c2ccc([N+](=O)[O-])o2)c1 | inactive
O=S(=O)(Nc1cccc(-c2ccc(N3CCOCC3)nn2)c1)c1ccc(Cl)c(Cl)c1 | inactive
O=C(N/N=C\c1cc2c(cc1Cl)OCO2)c1ccc(Br)s1 | inactive
COC(=O)c1sccc1NS(=O)(=O)c1ccc(F)cc1F | inactive
Cc1ccc2sc(N(CCN(C)C)C(=O)/C=C/c3cccs3)nc2c1C | inactive
O=C(NCCN1CCOCC1)[C@H](Cc1ccccc1)N1C(=O)c2ccccc2C1=O | 11 (active)
Oc1ccc2ccccc2c1N=Nc1nccs1 | 21 (active)
Cc1cccc(NC(=S)NCCN(C2CCCCC2)C2CCCC2)c1 | inactive
COc1ccc(C(=O)NNC(=S)NC(=O)c2ccccc2[N+](=O)[O-])cc1 | inactive
O=c1c2cc(Br)ccc2nc(-c2cccc(Cl)c2)n1O | 89 (active)
Cc1[nH][nH]c(=O)c1C(c1ccc(-c2ccc(Cl)cc2)o1)c1c(C)[nH][nH]c1=O | 25 (active)
CCN(CC)N=Nc1cccc(NC(C)=O)c1 | inactive
CCCc1nc2sc3c(c2c(=O)n1NC(=O)CCCl)CCCC3 | inactive
O=C(Nc1ccc2ccccc2c1)/C(=C/c1cccc(Br)c1)NC(=O)c1ccco1 | inactive
CC(Oc1cccc(Cl)c1)C(=O)Nc1ccc(S(=O)(=O)Nc2ncccn2)cc1 (configuration not stated) | inactive
O=C1/C(=C\Nc2ccccc2)CCN1c1ncccn1 | inactive
CCCc1noc2c1/C(=N\O)CCC2 | inactive
CCOc1ccc(N=C2NC(=O)S/C2=C\c2ccc(O)cc2)cc1 | inactive
CC1CCN(S(=O)(=O)c2ccc(NC(=O)C3CC(=O)N(c4ccccc4)C3)cc2)CC1 (configuration not stated) | inactive
CC(C)c1ccc2c(c1)c(SC(C)(C)C)c(CC(C)(C)C(=O)O)n2Cc1ccc(Cl)cc1 | 44 (active)

SMILES | B-score
CC(C)NC(=O)C(c1ccc(F)cc1)N(C(=O)CCC(=O)Nc1ccccn1)c1ccccc1F (configuration not stated) | inactive
Cn1nnnc1-c1cc(Cl)cc(Cl)c1 | inactive
Clc1cccc(N=C2NN=C(c3ccc4c(c3)OCCO4)CS2)c1 | inactive
COc1cc(C(=O)NCC(=O)NCCSc2ccc(Br)cc2)cc(OC)c1OC | inactive
CCn1c(=S)[nH]c2sc3c(c2c1=O)CCCCC3 | 92 (active)
Oc1c(Cl)cc(Cl)c(Cl)c1Cc1c(O)c(Cl)cc(Cl)c1Cl | 87 (active)
O=C(Oc1c(-c2ccco2)oc2ccccc2c1=O)c1cccnc1 | 15 (active)
O=C(NCCc1ccco1)C(=O)NCCC1CCCCN1S(=O)(=O)c1ccccc1 (configuration not stated) | inactive
O=c1[nH]cnc2c1c(-c1ccccc1)cn2-c1ccc(F)cc1 | inactive
O=C(CSc1nncn1-c1cccnc1)N1CCOCC1 | inactive
CC(C)Cc1nc(Nc2ccc(S(=O)(=O)N3CCCC3)cc2)c2nnn(Cc3ccccc3)c2n1 | inactive
COCCNC(=O)CSc1nc2sccc2c(=O)n1-c1ccccc1 | inactive
Nc1ncnc(Nc2cccc(Cl)c2Cl)n1 | inactive
CCCCn1c(=S)[nH]c2ccccc2c1=O | 18 (active)
O=C(CSc1nccc(=O)[nH]1)Nc1ccc(N2CCOCC2)c(Cl)c1 | inactive
COC(=O)C1CCN(C(=O)c2ccc3oc(Cc4ccc(Cl)cc4)nc3c2)CC1 | inactive
COCC(=O)N1CCc2ccc(NC(=O)c3ccccc3Cl)cc2C1 | inactive
CCOC(=O)c1ccc(Nc2cc3ccccc3c(=O)[nH]2)cc1 | inactive
OC(CNCc1ccc(Cl)c(Cl)c1)c1ccccc1 (configuration not stated) | inactive
CN1CCCN(C(=O)C2CCCCC2)CC1 | inactive
O=C(N/N=C/c1cccnc1)c1cc2ccccc2cc1O | inactive
